Compound activity: PubChem, several laboratories
In the library only some 7.2% were active in any assay of this set; here they are far more common.
M1 antag – antagonists of rat M1 muscarinic receptor. Muscarinic acetylcholine receptor M1 (Rattus norvegicus), P08482. CHO-M1 cells, Fluo-4 calcium, ACh EC80 antagonist mode; hits give low values. B-score at 10 µM. actives 3.4% (n = 64,000);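 active means calcium fluorescence response, raw or row-and-column corrected B-score, differing from the plate sample mean either way at a set confidence level, mostly lower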
Target sequence (P08482 whole entry, looked up): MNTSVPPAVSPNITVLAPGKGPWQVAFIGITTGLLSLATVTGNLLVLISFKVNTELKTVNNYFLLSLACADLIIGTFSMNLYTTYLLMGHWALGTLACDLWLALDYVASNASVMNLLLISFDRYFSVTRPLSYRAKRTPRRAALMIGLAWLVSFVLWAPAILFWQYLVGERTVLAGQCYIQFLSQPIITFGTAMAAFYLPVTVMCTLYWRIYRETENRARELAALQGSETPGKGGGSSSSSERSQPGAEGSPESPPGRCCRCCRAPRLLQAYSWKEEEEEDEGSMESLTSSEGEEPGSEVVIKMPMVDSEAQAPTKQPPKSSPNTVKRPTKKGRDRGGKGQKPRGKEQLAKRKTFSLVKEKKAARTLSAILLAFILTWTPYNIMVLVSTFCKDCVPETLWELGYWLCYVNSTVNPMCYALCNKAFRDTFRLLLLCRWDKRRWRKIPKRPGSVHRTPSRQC
BAP1 block – inhibitors of BAP1 deubiquitinase, primary screen, biochemical, Ub-AMC fluorescence, kinetic. actives 0.48% (n = 72,000). Ubiquitin carboxyl-terminal hydrolase BAP1 (Homo sapiens), Q92560. recombinant BAP1, Ub-AMC hydrolysis fluorescence kinetic; hits give low values. AID 436, 2006. calls only at 20 µM;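 active means activity remaining at or below 50% of control, provided the compound also passes the data quality filters; inactive means the rest, including low values that fail the filters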
D1 allo mod – D1 CRE-luciferase signal change, two-sided – cell-based, HEK293 D1, dopamine EC30, D1 allosteric modulator project, primary screen; D(1A) dopamine receptor (Homo sapiens), P21728; dopamine EC30 potentiation; actives deviate in either direction; B-score at 10 µM; actives 5.9% (n = 58,000); AID 641, 2007;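 active means luminescence count or its row- and column-corrected plate score outside the 99.7% band of the plate's sample wells, on either side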
M1 ag – M1 muscarinic receptor agonists, primary screen, CHO-M1 cells, Fluo-4 calcium, agonist mode | Muscarinic acetylcholine receptor M1 | Fluo-4 calcium fluorescence; hits give high values | B-score at 10 µM | actives 3% (n = 64,000) | AID 626, 2007;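 active means fluorescence rise, raw or as B-score row- and column-corrected plate score, outside the 99.7% band of its plate's samples, either direction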
hDAT+cocaine – changed hDAT dopamine uptake under cocaine IC80, either direction, primary screen, cocaine antagonist project, cell-based, LLC-PK1 hDAT, [14C]-dopamine uptake, MLSMR. Sodium-dependent dopamine transporter (Homo sapiens), Q01959. LLC-PK1 hDAT cells, [14C]-dopamine uptake with cocaine IC80; actives deviate in either direction. B-score at 10 µM. actives 1.3% (n = 110,000). AID 449768, 2010;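 active means Z score or B-score, a plate-position-corrected score, falls beyond the plate's 99.7% confidence bounds, in either direction; inactive means both scores lie inside the 99.7% bounds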
HEK293 NFkB inh – inhibitors of PMA/ionomycin-induced NF-kB reporter, primary screen, antigen receptor NF-kB inhibitor project, cell-based, HEK-293 luciferase reporter, luminescence. actives 0.21% (n = 62,000). inhibition, % at 3 µM. HEK-293 NF-kB luciferase reporter;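 active means inhibition above the mean of all tested compounds plus 3 SD, cut at about 40% in these data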
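Signal: luciferase luminescence; Material: HEK-293 cells with stable firefly luciferase reporter driven by four HIV NF-kB elements; Probe or stimulus: PMA with ionomycin; Replication: tested once; Times: 1 h compound pretreatment, then 16 h stimulation at 37 °C, 5% CO2; Benchmarks: DMSO and 10 µM reference inhibitor; Evaluation: per-plate % inhibition versus controls.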
M1 ag confirm – rat M1 muscarinic receptor agonists, confirmation, CHO-M1 cells, Fluo-4 calcium, duplicate retest. actives 19% (n = 1,700). shares compounds with M1 ag. fluorescence change (max-min) at 10 µM. AID 1488, 2009. Fluo-4 calcium fluorescence, agonist mode; actives lie on both sides;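 active means fluorescence change differs from the solvent-only DMSO control mean at a set confidence level in both duplicate runs; inconclusive means differs from solvent-only control mean in just one of two runs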;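 further: an EC20 dose of acetylcholine follows compound addition during the same imaging run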
M4 agonist ctr – agonist activity at rat M4 receptor, confirmation, counter-screen for M1 allosteric modulator project, cell-based, agonist mode; shares compounds with M1 ag; CHO M4/Gqi5 cells, Fluo-4 calcium fluorescence; actives lie on both sides; fluorescence change (max-min) at 10 µM; actives 9% (n = 1,700);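 active means fluorescence change differing from the plate's solvent-only control wells at 99.7% confidence in both duplicates, whether higher or lower; inconclusive means differs from solvent controls in only one of two duplicates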
Hits are given with their value; i = inactive; ? = inconclusive; nt = not tested or not shown.

SMILES	M1 antag	BAP1 block	D1 allo mod	M1 ag	hDAT+cocaine	HEK293 NFkB inh	M1 ag confirm	M4 agonist ctr
CCOC(=O)c1nc(N2CCN(C(=O)OCC)CC2)c2c3c(sc2n1)CCCC3	i	nt	nt	9.2	3.2	i	?	i
CC(=O)c1c(C)nn(CC(O)Cn2c3c(c4cc(C)ccc42)CCCC3=O)c1C (stereo not given)	i	i	i	5.2	i	i	-42	i
CCOc1ccc(NC(=O)CC2CC(C)(C)OC2=O)cc1 (stereo not given)	i	i	i	12	i	i	i	?
O=C(Nc1ccc(N2CCOCC2)c(Cl)c1)c1ccc(Br)o1	-2.5	i	-5	11	i	i	i	i
COc1ccc(C2C(C(=O)N3CCCC3)CC(=O)N2c2ccc(OC)cc2)cc1 (stereo not given)	i	nt	i	i	i	i	nt	nt
c1ccc(-c2nnc(-c3ccccc3)o2)cc1	nt	nt	nt	nt	i	nt	nt	nt
CCOC(=O)C1CCN(C(=O)C2c3ccccc3C(=O)N(C)C2c2ccc(OC)cc2)CC1 (stereo not given)	i	nt	i	10	i	i	?	i
O=c1c(O)c(-c2ccc(O)cc2O)oc2cc(O)cc(O)c12	i	nt	i	27	nt	nt	74	i
COc1cccc(C2=CC(c3ccc(C)cc3)n3ncnc3N2)c1 (stereo not given)	i	i	i	8	i	i	165	?
CCc1nnc(N2CCN(c3ncnc4c3oc3ccccc34)CC2)s1	-4	i	i	9.9	i	i	i	i
CCN(CC)c1ccc2cc(C(=O)Nc3ccccc3)c(=O)oc2c1	nt	i	nt	nt	nt	nt	nt	nt
COc1cccc(Nc2ncnc3nc[nH]c23)c1	nt	nt	nt	nt	i	nt	nt	nt
COc1ccc(NC(C)=O)cc1NC(=O)CN1CCN(CC(=O)Nc2ccccc2Cl)CC1	i	i	i	4.03	i	i	?	i
COc1ccccc1NC(=O)Nc1ccnn1C1CCCCC1	i	nt	i	i	i	i	nt	nt
COc1ccc(-c2cc(C(F)(F)F)n3nc(C(=O)Nc4cc(C)on4)cc3n2)cc1OC	i	i	i	24	nt	i	179	i
CS(=O)(=O)N(CC(=O)N1CCCCCC1)c1ccc2c(c1)OCCO2	i	i	i	-2.08	i	i	i	i
Cc1ccc(/C=c2\sc3nc(-c4cccs4)nn3c2=O)o1	i	i	i	46	i	i	i	i
Cc1nn(C)c(C)c1NC(=O)CCSc1nc(-c2ccco2)cc(C(F)(F)F)n1	-3.74	i	i	34	i	i	i	i
Cc1cc2oc(=O)cc(CN3CCCCC3)c2cc1C(C)C	i	i	i	11	i	i	?	i
CCC(C)c1ccc(O)c(N)c1 (stereo not given)	i	i	i	i	i	i	nt	nt
Cc1ccc(S(=O)(=O)c2c(N)n(Cc3ccco3)c3nc4ccccc4nc23)cc1	i	nt	nt	12	i	i	i	i
COc1ccc(C2=NOC(C(=O)NCc3cccs3)C2)cc1 (stereo not given)	nt	nt	nt	nt	i	nt	nt	nt
CCOC(=O)c1c(C)n(-c2ccc(Cl)cc2)c2ccc(OC)cc12	nt	i	nt	nt	nt	nt	nt	nt
Cc1cccc(C)c1NC(=O)CCC(=O)O	nt	i	nt	nt	nt	nt	nt	nt
CCOc1ncccc1C(=O)Nc1ccc2c(C)cc(=O)oc2c1	i	nt	i	13.4	i	i	?	?
SMILES	M1 antag	BAP1 block	D1 allo mod	M1 ag	hDAT+cocaine	HEK293 NFkB inh	M1 ag confirm	M4 agonist ctr
CCOC(=O)C1CCN(c2nc(-c3ccccc3)nc3c2oc2ccccc23)CC1	i	i	i	5.8	i	i	i	i
COc1ccc(C(=O)c2coc3ccc(O)c(CN4CCCC4)c23)cc1	i	i	i	i	i	i	nt	nt
CCCCOC(=O)C1=C(C)NC(=O)NC1c1ccc(OC)c(OC)c1 (stereo not given)	nt	i	nt	nt	nt	nt	nt	nt
OCC#CCSc1nnc(-c2ccc(Br)cc2)o1	i	i	i	i	i	i	nt	nt
CCOC(=O)COc1ccc(S(=O)(=O)NCc2ccncc2)cc1	i	i	i	7.6	i	i	i	?
CC(OC(=O)c1cccnc1SCc1cc(=O)n2ccccc2n1)c1ccccn1 (stereo not given)	nt	nt	nt	nt	i	nt	nt	nt
CCOc1cc(-c2ccc(N)c(OCC)c2)ccc1N	i	i	i	36	i	i	249	211
CN1CC=C2C(C#N)=C(N)C(C#N)(C#N)C(CCc3ccccc3)C2C1 (stereo not given)	i	i	i	18.3	i	i	90.7	i
O=C(CC1Oc2ccccc2NC1=O)NCc1ccccc1 (stereo not given)	i	i	i	i	i	i	nt	nt
CSc1ncccc1C(=O)OCc1ccccc1	i	i	nt	i	i	i	nt	nt
COc1ccccc1N=c1oc2cc(O)ccc2cc1C(N)=O	i	i	i	7.6	i	i	i	i
O=C(c1ccc(Br)s1)N1CCN(C/C=C/c2ccccc2)CC1	nt	nt	nt	nt	i	nt	nt	nt
Cc1nnc(SC(C)C(=O)Nc2ccc(S(=O)(=O)N3CCCCCC3)cc2)s1 (stereo not given)	i	i	i	-2.5	i	i	?	?
O=C(Nc1ccc(S(=O)(=O)N2CCCCC2)cc1)c1ccccc1Cl	nt	nt	nt	nt	i	nt	nt	nt
COc1cccc2cc(-c3nnc(SCC(=O)Nc4nc(C)cs4)n3C)oc12	i	i	i	3.9	i	i	?	i
COc1ccc2oc(=O)c(-c3csc(C)n3)cc2c1	nt	i	nt	nt	nt	nt	nt	nt
CCn1c2ccccc2n2cc(-c3ccc([N+](=O)[O-])cc3)nc12	nt	i	nt	nt	nt	nt	nt	nt
COc1ccc(/C=C2\CCOC2=O)cc1	nt	nt	nt	nt	i	nt	nt	nt
BrC12CC3CC(C1)CC(Br)(C3)C2	nt	i	nt	nt	nt	nt	nt	nt
c1ccc(Cn2c(-c3cncs3)nc3ccccc32)cc1	nt	nt	nt	nt	i	nt	nt	nt
Cc1ccc(C)c(OCC(O)CN2C(C)CCCC2C)c1 (stereo not given)	-1.46	i	i	2.52	i	i	-29.2	i
C=CCOC(=O)C1=C(C)NC(=O)NC1c1ccccc1Br (stereo not given)	nt	i	nt	nt	nt	nt	nt	nt
